Laboratory results published in ChEMBL document CHEMBL1139427, “Inhibition of IkappaB kinase-beta and anticancer activities of novel chalcone adamantyl arotinoids” (J Med Chem, 2008).
Calls of active or inactive are those of the source. No cut-off for these calls is given here.

What was measured:
[1] = target: T1, Retinoic acid receptor alpha (Homo sapiens) (UniProt P10276); experiment: Antagonist activity at human RARalpha expressed in african green monkey CV1 cells assessed as all-trans-retinoic acid-stimulated Gal4 transactivation activity by luciferase reporter gene assay; assay type: functional, cell-based; settings: CV-1
T1 sequence (whole entry): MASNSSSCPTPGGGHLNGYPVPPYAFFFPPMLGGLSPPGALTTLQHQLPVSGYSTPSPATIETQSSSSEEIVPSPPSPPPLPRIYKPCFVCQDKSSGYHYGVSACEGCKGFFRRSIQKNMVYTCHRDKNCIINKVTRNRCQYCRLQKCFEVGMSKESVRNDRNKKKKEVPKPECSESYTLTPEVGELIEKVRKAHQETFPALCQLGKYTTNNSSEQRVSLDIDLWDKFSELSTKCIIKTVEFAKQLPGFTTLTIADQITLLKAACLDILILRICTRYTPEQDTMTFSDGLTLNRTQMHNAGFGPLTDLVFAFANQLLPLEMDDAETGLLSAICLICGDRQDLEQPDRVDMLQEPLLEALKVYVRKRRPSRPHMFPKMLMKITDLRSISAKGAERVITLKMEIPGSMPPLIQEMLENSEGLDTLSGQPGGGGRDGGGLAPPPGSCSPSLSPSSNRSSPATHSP
How it was run: (§1)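 Same Gal4-RAR LBD/UAS-luciferase CV-1 transfection, 5% charcoal-treated FBS medium. Cells stimulated with 0.2 µM ATRA alone or with 2 µM compound (10-fold molar excess). Readout after 6 h (RARα, RARβ) or 20 h (RARγ). Luciferase normalized to β-galactosidase, as % of ATRA maximum; mean ± SD, ≥2 experiments in triplicate.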

[2] = target: T2, Retinoic acid receptor beta (Homo sapiens) (UniProt P10826); experiment: Antagonist activity at human RARbeta expressed in african green monkey CV1 cells assessed as all-trans-retinoic acid-stimulated Gal4 transactivation activity by luciferase reporter gene assay; assay type: functional, cell-based; set-up: scale not given: the % may be the effect or the level left; settings: CV-1; how it was run: as §1
T2 sequence (whole entry): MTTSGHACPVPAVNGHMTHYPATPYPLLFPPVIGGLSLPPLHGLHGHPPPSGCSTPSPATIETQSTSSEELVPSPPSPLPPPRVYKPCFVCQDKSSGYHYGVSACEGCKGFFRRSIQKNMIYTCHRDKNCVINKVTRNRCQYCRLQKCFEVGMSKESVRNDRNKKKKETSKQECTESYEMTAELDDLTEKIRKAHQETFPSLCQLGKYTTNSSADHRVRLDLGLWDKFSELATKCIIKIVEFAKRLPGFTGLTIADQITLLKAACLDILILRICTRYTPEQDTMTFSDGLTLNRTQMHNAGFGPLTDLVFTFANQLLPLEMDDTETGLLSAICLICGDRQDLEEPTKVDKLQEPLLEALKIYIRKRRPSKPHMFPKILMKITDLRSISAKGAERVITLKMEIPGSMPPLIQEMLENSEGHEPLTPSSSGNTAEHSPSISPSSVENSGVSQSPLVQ

[3] = target: T3, Retinoic acid receptor gamma (Homo sapiens) (UniProt P13631); experiment: Antagonist activity at human RARgamma expressed in african green monkey CV1 cells assessed as all-trans-retinoic acid-stimulated Gal4 transactivation activity by luciferase reporter gene assay; assay type: functional, cell-based; set-up: scale not given: the % may be the effect or the level left; settings: CV-1; how it was run: as §1
T3 sequence (whole entry): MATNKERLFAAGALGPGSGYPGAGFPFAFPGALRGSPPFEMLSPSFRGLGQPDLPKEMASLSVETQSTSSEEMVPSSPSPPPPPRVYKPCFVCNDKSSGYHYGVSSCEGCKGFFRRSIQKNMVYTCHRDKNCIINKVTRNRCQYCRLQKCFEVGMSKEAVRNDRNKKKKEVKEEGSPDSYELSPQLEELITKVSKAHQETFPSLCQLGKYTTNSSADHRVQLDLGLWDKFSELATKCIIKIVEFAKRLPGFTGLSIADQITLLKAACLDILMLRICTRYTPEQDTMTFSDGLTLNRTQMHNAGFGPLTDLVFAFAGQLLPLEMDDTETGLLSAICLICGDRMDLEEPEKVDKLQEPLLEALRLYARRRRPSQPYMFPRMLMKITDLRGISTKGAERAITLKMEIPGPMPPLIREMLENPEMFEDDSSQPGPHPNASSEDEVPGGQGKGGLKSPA

[4] = target: T1, Retinoic acid receptor alpha (Homo sapiens); experiment: Activity at human RARalpha expressed in african green monkey CV1 cells assessed as enhanced Gal4 transactivation activity by luciferase reporter gene assay; assay type: cell-based; settings: CV-1
How it was run: (§2)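 Gal4 DBD fused to human RAR LBD (α 156-462, β 149-448, γ 158-454), cotransfected into CV-1 cells (20 000/well) with UAS-luciferase and β-galactosidase vectors. 16 h later, medium with 5% charcoal-treated FBS; compound at 2 µM alone, ATRA 1 µM reference. Read after 6 h (RARα, RARβ) or 20 h (RARγ). Normalized luciferase as % of ATRA maximum; mean ± SD, ≥2 experiments in triplicate.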

[5] = target: T2, Retinoic acid receptor beta (Homo sapiens); experiment: Activity at human RARbeta expressed in african green monkey CV1 cells assessed as enhanced Gal4 transactivation activity by luciferase reporter gene assay; assay type: cell-based; settings: CV-1; how it was run: as §2
[6] = target: T3, Retinoic acid receptor gamma (Homo sapiens); experiment: Activity at human RARgamma expressed in african green monkey CV1 cells assessed as enhanced Gal4 transactivation activity by luciferase reporter gene assay; assay type: cell-based; settings: CV-1; how it was run: as §2
Jurkat [7] = experiment: Antiproliferative activity against retinoid related molecule-sensitive human Jurkat cells after 24 hrs by MTT assay; assay type: functional, cell-based
How it was run: (§3)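 MTT viability assay. PC-3, T-47D and MDA-MB-468 seeded at 5000/well the day before, switched to 0.5% FBS medium at treatment. Jurkat seeded at 10 000/well (10⁵ cells/mL) in RPMI with 0.5% FBS. Compound 0.125-8 µM from DMSO stocks; DMSO ≤0.1% as control. Jurkat 24 h, others 48 h. MTT 4 h at 37 °C, SDS/HCl solubilization, A595. IC50 from two experiments in triplicate.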

PC-3 = experiment: Antiproliferative activity against human PC3 cells after 48 hrs by MTT assay; assay type: functional, cell-based; settings: PC-3, 48 h; how it was run: as §3
T47D = experiment: Antiproliferative activity against estrogen-dependent human T47D cells after 48 hrs by MTT assay; assay type: functional, cell-based; how it was run: as §3
MDA-MB-468 [8] = experiment: Antiproliferative activity against estrogen-independent human MDA-MB-468 cells after 48 hrs by MTT assay; assay type: functional, cell-based; settings: MDA-MB-468, 48 h; how it was run: as §3
MDA-MB-468 [9] = experiment: Antiproliferative activity against estrogen-independent human MDA-MB-468 cells by MTT assay; assay type: functional, cell-based; settings: TDE = time-dependent effect
How it was run: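 MDA-MB-468 cells exposed to 2 µM compound in 0.5% FBS medium for 24, 48 or 72 h. Proliferation by MTT (A595) relative to DMSO control. Experiment repeated twice with triplicate time points; one representative experiment reported.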

Jurkat [10] = experiment: Induction of apoptosis in human Jurkat cells assessed as enhanced DEVDase activity after 4 hrs by fluorescence enzymatic assay; assay type: functional, cell-based
How it was run: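 Jurkat cells (40 000/well, 10⁶ cells/mL) in RPMI with 0.5% FBS, treated 4 h (2 or 4 µM). Lysed in PIPES/NP-40 buffer 30 min at 4 °C, then diluted into HEPES/CHAPS caspase buffer with 100 µM Ac-DEVD-AFC. AFC release read every 2 min over 30 min at 37 °C (ex 390/em 510 nm). Two experiments in triplicate, mean ± SD.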

[11] = target: T4, Inhibitor of nuclear factor kappa-B kinase subunit beta (Homo sapiens, UniProt O14920); experiment: Inhibition of purified recombinant histidine-HA-tagged IKK-beta expressed in SF9 cells
T4 sequence (O14920 whole entry): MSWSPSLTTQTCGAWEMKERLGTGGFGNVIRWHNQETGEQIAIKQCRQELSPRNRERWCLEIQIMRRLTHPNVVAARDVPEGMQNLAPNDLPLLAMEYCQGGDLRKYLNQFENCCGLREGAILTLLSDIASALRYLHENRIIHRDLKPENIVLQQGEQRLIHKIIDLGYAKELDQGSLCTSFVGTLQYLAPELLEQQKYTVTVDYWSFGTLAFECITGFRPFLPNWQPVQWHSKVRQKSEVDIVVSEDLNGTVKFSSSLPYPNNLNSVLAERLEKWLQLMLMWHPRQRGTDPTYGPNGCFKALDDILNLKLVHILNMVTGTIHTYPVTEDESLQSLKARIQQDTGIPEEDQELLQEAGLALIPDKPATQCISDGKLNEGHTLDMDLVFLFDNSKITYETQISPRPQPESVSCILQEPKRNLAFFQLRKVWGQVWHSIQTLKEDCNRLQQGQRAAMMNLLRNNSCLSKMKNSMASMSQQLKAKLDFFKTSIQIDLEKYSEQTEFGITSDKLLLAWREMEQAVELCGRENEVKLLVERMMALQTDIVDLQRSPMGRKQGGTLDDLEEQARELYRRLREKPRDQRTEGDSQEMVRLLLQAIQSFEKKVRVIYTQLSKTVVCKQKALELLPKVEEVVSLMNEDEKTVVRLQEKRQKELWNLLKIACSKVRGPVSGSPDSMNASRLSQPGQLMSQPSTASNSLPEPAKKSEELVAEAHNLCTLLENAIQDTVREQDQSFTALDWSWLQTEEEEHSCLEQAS

[12] = target: T5, Inhibitor of nuclear factor kappa-B kinase subunit beta (Homo sapiens) (UniProt O14920); experiment: Inhibition of purified recombinant histidine-HA-tagged IKK-beta expressed in SF9 cells at 20 uM
T5 sequence (whole entry): T4 sequence (O14920 whole entry)
How it was run: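 (His)6-HA-IKKβ expressed in baculovirus-infected Sf9 cells and Ni-resin purified. 100 ng enzyme in MOPS pH 7.0 buffer with 5 µg GST-IκBα, 10 mM MgCl₂, 6.25 µM ATP (Km level) plus ³²P-γ-ATP. Compound (20 µM) preincubated with enzyme/substrate before ATP/Mg addition. 30 min at 30 °C, stopped with phosphoric acid, filter-bound radioactivity counted. No-enzyme background subtracted; activity as ratio to control. Two to four experiments in triplicate.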

[13] = tested on: Retinoid X receptor RXR-alpha (Mus musculus); experiment: Inhibition of LGD-1069-mediated mouse RXRalpha activation expressed in african green monkey CV1 cells; settings: CV-1
[14] = tested on: Retinoid X receptor RXR-alpha (Mus musculus); experiment: Activation of mouse RXRalpha expressed in african green monkey CV1 cells assessed as luciferase activity; settings: CV-1
[15] = tested on: Retinoid X receptor RXR-alpha (Mus musculus); experiment: Inhibition of 9-cis-retinoic acid-mediated mouse RXRalpha activation expressed in african green monkey CV1 cells; settings: CV-1
MDA-MB-468 [16] = experiment: Antiproliferative activity against estrogen-independent human MDA-MB-468 cells at 2 uM after 72 hrs by MTT assay

In the case of `CC1(C)CC=C(C#Cc2ccccc2)c2cc(/C=C/c3ccc(C(=O)O)cc3)ccc21`, the Activity [1] is reported as “Active”, the Activity [2] is reported as “Active” and the Activity [3] is reported as “Active”.
In the case of `COCCOCOc1ccc(C(=O)/C=C/c2ccc(C(=O)O)cc2)cc1C12CC3CC(CC(C3)C1)C2`, the Activity [4] is reported as “inactive”, the Activity [5] is reported as “inactive” and the Activity [6] is reported as “inactive”. For the same compound, the Activity [1] was “Active”, the Activity [2] was 30% and the Activity [3] was 30%. It also gave an IC50 (Jurkat [7]) of 1.2 µM, an IC50 (PC-3) of 1.48 µM and an IC50 (T47D) of 3.27 µM. For the same compound, the IC50 (MDA-MB-468 [8]) was 2.11 µM, the Activity (MDA-MB-468 [9]) was “tde” and the Activity (Jurkat [10]) was “Active”. The IC50 [11] was 7 µM, the inhibition [12] was 65% and the Activity [13] was “inactive”. The Activity [14] was “inactive” and the Activity [15] was “inactive”.
`Cc1ccc2nc(NCCN)c3ncc(C)n3c2c1` was tested, and the Activity [12] was “Active”.
`COCCOCOc1cc(O)c(C(=O)/C=C/c2ccc(C(=O)O)cc2)cc1C12CC3CC(CC(C3)C1)C2` was tested, and the Activity [4] was “inactive”, the Activity [5] was “inactive” and the Activity [6] was “inactive”. The Activity [1] was “Active”, the Activity [2] was “Active” and the Activity [3] was “Active”. It also gave an IC50 (Jurkat [7]) of 1.89 µM, an IC50 (PC-3) of 2.51 µM and an IC50 (T47D) of 8 µM. For the same compound, the IC50 (MDA-MB-468 [8]) was 6.08 µM, the Activity (MDA-MB-468 [9]) was “tde” and the Activity (Jurkat [10]) was “Active”. The Activity [13] was “inactive”, the Activity [14] was “inactive” and the Activity [15] was “inactive”. For the same compound, the Activity (MDA-MB-468 [16]) was 40%.
